From PMC6075728 (Bioconjugate chemistry, 2017)
“Also recorded” adds a separate entry of the source. Where a SMILES comes first, the peptide text is derived from it. Where no end group is shown, it is not given here. The star is where a group is joined. X1 = O=C(O)CN1CCN(CC(=O)O)CCN(CC(O)Cn2cc(CCCC(=O)*)nn2)CCN(CC(=O)O)CC1; PEG2 = NCCOCCOCCC(=O)O

Key:
[1] = r1 relaxivity in PC3 tumor lysates; format: physicochemical; conditions: T1 mapping phantom
[2] = test system: PC3 prostate tumor xenografts (EDB-FN); assay: Contrast enhanced T1-weighted MRI, PC3 tumor xenografts; format: in vivo, mouse (male athymic nude); conditions: for tumor differentiation: CNR/enhancement in PC3 vs LNCaP tumors: PC3 compared with LNCaP tumors, during 30 min after injection; for signal/contrast enhancement: T1-weighted MRI, up to 30 min post-injection; for contrast-to-noise ratio (CNR), range: first 30 min post-injection, i.v. (ZD2-Gd(HP-DO3A) 0.1 mmol/kg), ZD2-Gd(HP-DO3A) vs ProHance P < 0.05 at all time points
[3] = test system: LNCaP prostate tumor xenografts (EDB-FN); assay: Contrast enhanced T1-weighted MRI, LNCaP tumor xenografts; format: in vivo, mouse (male athymic nude); conditions: for signal/contrast enhancement: T1-weighted MRI, up to 30 min post-injection; for contrast-to-noise ratio (CNR), range: first 30 min post-injection, i.v., 7T
[4] = test system: other organs and normal tissues; assay: Contrast enhanced T1-weighted MRI, other organs and normal tissues; format: in vivo, mouse (male athymic nude); conditions: i.v.
EDB protein = EDB protein (Homo sapiens, UniProt P02751); assay: SPR binding to immobilized EDB protein; conditions: second (blue) trend line
[5] = In vitro chelate stability / transmetallation in PBS with Cu2+, Ca2+, Zn2+; format: physicochemical
[6] = T1 relaxivity at 7T in PBS; format: physicochemical; conditions: phantom, 3.12 - 50 μM
Procedure, shortened: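 Multi-compartment phantom of the test compound in PBS at 50, 25, 12.5, 6.25 and 3.12 μM, imaged on a horizontal 7T scanner. T1 maps came from an accelerated multi-slice method combining a saturation-recovery Look-Locker sequence with spiral k-space sampling. r1 was taken from the slope of 1/T1 plotted against concentration.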

PC3 tumors = assay: Quantitative T1 mapping, PC3 tumors; format: in vivo, mouse (male athymic nude); conditions: 30 min after injection
LNCaP tumors = assay: Quantitative T1 mapping, LNCaP tumors; format: in vivo, mouse (male athymic nude); conditions: 30 min after injection
PC3 and LNCaP tumors = conditions: after T1 mapping, about 30 min post-injection; n = 4
[7] = Gd biodistribution / tissue retention; conditions: 1 week after injection, ICP-OES
[8] = In vivo transmetallation and urinary excretion
[9] = test system: EDB-FN in PC3 tumor sections; assay: Confocal fluorescence of PC3 tumor sections; design: species or system mouse; conditions: confocal microscopy
[10] = test system: high-grade human prostate tumor; conditions: cited from earlier work
low-grade tumor = conditions: cited from earlier work
non-cancerous tissue = conditions: cited from earlier work

Sequence of EDB protein (P02751 1271-1359 limits assumed): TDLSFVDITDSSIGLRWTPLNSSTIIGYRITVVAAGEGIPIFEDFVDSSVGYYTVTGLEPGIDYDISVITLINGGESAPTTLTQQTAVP

**Q.** Which results are given for `CC(O)CN1CCN(CC(=O)[O-])CCN(CC(=O)[O-])CCN(CC(=O)[O-])CC1.[Gd+3]` (centres unmarked) [ProHance, gadoteridol, reference compound]?
**A.** r1 relaxivity [1]: 3.17 mM⁻¹ s⁻¹; tumor differentiation: CNR/enhancement in PC3 vs LNCaP tumors [2]: not significantly different; signal/contrast enhancement ([2]; PC3 tumors): modest contrast enhancement; contrast-to-noise ratio (CNR), range ([2]; PC3 tumors, 7T, n=5): 7~11; signal/contrast enhancement ([3]; LNCaP tumors): modest contrast enhancement; contrast-to-noise ratio (CNR), range ([3]; LNCaP tumors, n=5): 7~10; contrast enhancement in other organs and normal tissues [4]: did not produce significant contrast enhancement

**Q.** For “Cys-Arg-Glu-Lys-Ala [CREKA-Gd(HP-DO3A), reference compound]”, which “tumor differentiation: CNR/enhancement in PC3 vs LNCaP tumors” value [2] is on record?
**A.** no significant difference

**Q.** What about the signal/contrast enhancement ([2]; PC3 tumors) of the same compound?
**A.** significant contrast enhancement in the periphery

**Q.** And the signal/contrast enhancement ([3]; LNCaP tumors)?
**A.** significant contrast enhancement in the periphery

**Q.** What does the source list for `CC(C)[C@H](NC(=O)[C@@H](NC(=O)CCOCCOCCNC(=O)CCCc1cn(CC(O)CN2CCN(CC(=O)O)CCN(CC(=O)O)CCN(CC(=O)O)CC2)nn1)[C@@H](C)O)C(=O)N[C@@H](CCCNC(=N)N)C(=O)N[C@H](C(=O)N[C@@H](CO)C(=O)N[C@@H](C)C(=O)N[C@@H](CC(=O)O)C(=O)O)[C@@H](C)O` (some centres unmarked) [ZD2-Gd(HP-DO3A)] ({X1-PEG2}-TVRTSAD-OH; C-terminus assumed)?
**A.** weak binding site in SPR Scatchard plot (EDB protein): weak binding site; relative Gd3+ content ([5]; 200-min incubation in PBS with and without Cu2+, Ca2+ or Zn2+): No decrease in Gd^3+ content was observed; transmetallation / chelate stability ([5]; 24 hours incubation with Cu2+, Ca2+ and Zn2+ in PBS, pH = 7.4): high chelate stability, comparable to its clinical analog ProHance, with no evident transmetallation; chelation stability in vitro ([5]; summary statement, Fig. 2): high chelate stability against transmetallation; also recorded: same high in vitro and in vivo chelation stability; T1 relaxivity (r1) [6]: 3.7 mM⁻¹ s⁻¹; r1 relaxivity [1]: 4.12 mM⁻¹ s⁻¹; tumor differentiation: CNR/enhancement in PC3 vs LNCaP tumors [2]: over two times higher; CNR increase at 10 min ([2]; PC3 tumors, 10 min post-injection, 0.1 mmol/kg i.v., n=5): over two-fold increase; contrast-to-noise ratio (CNR), peak ([2]; PC3 tumors, 30 min post-injection, 0.1 mmol/kg i.v., 7T, mean±SEM, n=5): 23.7±1.68; CNR increase at 30 min ([2]; PC3 tumors, 30 min post-injection, 0.1 mmol/kg i.v., n=5): over five-fold increase; signal/contrast enhancement ([2]; PC3 tumors): strong signal enhancement within first 10 minutes post-injection; contrast-to-noise ratio (CNR), range ([2]; PC3 tumors, 7T, n=5): 12~25; signal/contrast enhancement ([3]; LNCaP tumors): significantly lower signal enhancement; also recorded: not evident in slow growing LNCaP tumors; also recorded: low enhancement; CNR increase ([3]; LNCaP tumors, first 30 min after 0.1 mmol/kg i.v., n=5): 10~60%; contrast-to-noise ratio (CNR), range ([3]; LNCaP tumors, n=5): 6~9; CNR in LNCaP relative to PC3 tumors ([3]; LNCaP vs PC3, P < 0.01 for 10 and 20 min, P < 0.001 for 30 min post-injection): more than two times lower; contrast enhancement in other organs and normal tissues [4]: did not produce significant contrast enhancement; tumor T1, post-contrast (PC3 tumors): 1.81 ± 0.07 s; change in relaxation rate (ΔR1) (PC3 tumors; n = 4): highest relaxation rate change in the PC3 tumors among all cases; tumor T1, post-contrast (LNCaP tumors): 2.54 ± 0.13 s; Gd3+ concentration in tumors (ICP-OES) (PC3 and LNCaP tumors): significantly higher concentration in the PC3 tumors than in the LNCaP tumors and that of ProHance in both the tumors; tissue retention / accumulation ([7]; 0.1 mmol-Gd/kg tail vein, ZD2-Gd(HP-DO3A) n = 4, ProHance n = 3): minimal tissue accumulation; also recorded: same low tissue retention as ProHance; also recorded: No significant difference was seen between the two groups; also recorded: minimal body accumulation; Gd3+ concentration in most organs, including brain, heart, skin [7]: below the detection limit of ICP-OES in most of the organs; chelation stability in vivo ([8]; summary statement, Fig. 7): same high in vitro and in vivo chelation stability; renal clearance ([8]; urine, 24 hours post-injection): rapid clearance through renal filtration; injected dose excreted in urine ([8]; within 24 hours post-injection, 0.1 mmol-Gd/kg tail vein, ICP-OES): over 95%

**Q.** What does the source list for TVRTSAD [ZD2]?
**A.** reduction of PC3 tumor enhancement by competition ([2]; co-injection of excess free ZD2 peptide 0.5 mmol/kg with ZD2-Gd(HP-DO3A) 0.1 mmol/kg, PC3 tumors, n=3): significantly reduced signal enhancement and CNR; also recorded: blocked the binding of the targeted agent and reduced tumor enhancement in the PC3 tumors; colocalization with EDB-FN [9]: colocalize with the EDB-FN fibril network; binding to high-grade human prostate tumor [10]: strong specific binding; binding to low-grade tumor (low-grade tumor): low binding; binding in non-cancerous tissue (non-cancerous tissue): non-binding
